Experimental data as given in ChEMBL document CHEMBL2380260, “Structure-activity relationship of N,N'-disubstituted pyrimidinetriones as Ca(V)1.3 calcium channel-selective antagonists for Parkinson's disease” (J Med Chem, 2013).

Tests used:
[1] = Selectivity ratio of IC50 for rabbit CaV1.2alpha1C to IC50 for rat CaV1.3alpha1D
How it was run: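 Selectivity is defined as […] the ratio of the CaV1.2 IC50 to the CaV1.3 IC50. Both IC50s come from the Fluo-8 FLIPR calcium influx assay in stably transfected HEK293 cells, each run in triplicate and fitted to a one-site sigmoidal model.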

[2] = biological target: Voltage-dependent L-type calcium channel subunit alpha-1D (Rattus norvegicus, UniProt P27732); experiment: Antagonist activity at rat CaV1.3alpha1D transfected in HEK293 cells by FLIPR assay; type: cell-based
How it was run: (§1)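 HEK293 cells stably expressing the L-type channel (rat CaV1.3 α1D with all alternative splice sites, or rabbit CaV1.2 α1C), each co-expressed with rat β3 and α2δ-1 subunits. Cells plated at 4 × 10⁴ cells/well and cultured in DMEM with 10% FBS for 4 days. Calcium influx read by Fluo-8 no-wash dye fluorescence on FLIPR Tetra. IC50 from triplicate percent-inhibition data fitted to a one-site sigmoidal model.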

[3] = biological target: Voltage-dependent L-type calcium channel subunit alpha-1C (Oryctolagus cuniculus, UniProt P15381); experiment: Antagonist activity at rabbit CaV1.2alpha1C transfected in HEK293 cells by FLIPR assay; type: cell-based; how it was run: as §1
Sequence of Voltage-dependent L-type calcium channel subunit alpha-1C (P15381 whole entry): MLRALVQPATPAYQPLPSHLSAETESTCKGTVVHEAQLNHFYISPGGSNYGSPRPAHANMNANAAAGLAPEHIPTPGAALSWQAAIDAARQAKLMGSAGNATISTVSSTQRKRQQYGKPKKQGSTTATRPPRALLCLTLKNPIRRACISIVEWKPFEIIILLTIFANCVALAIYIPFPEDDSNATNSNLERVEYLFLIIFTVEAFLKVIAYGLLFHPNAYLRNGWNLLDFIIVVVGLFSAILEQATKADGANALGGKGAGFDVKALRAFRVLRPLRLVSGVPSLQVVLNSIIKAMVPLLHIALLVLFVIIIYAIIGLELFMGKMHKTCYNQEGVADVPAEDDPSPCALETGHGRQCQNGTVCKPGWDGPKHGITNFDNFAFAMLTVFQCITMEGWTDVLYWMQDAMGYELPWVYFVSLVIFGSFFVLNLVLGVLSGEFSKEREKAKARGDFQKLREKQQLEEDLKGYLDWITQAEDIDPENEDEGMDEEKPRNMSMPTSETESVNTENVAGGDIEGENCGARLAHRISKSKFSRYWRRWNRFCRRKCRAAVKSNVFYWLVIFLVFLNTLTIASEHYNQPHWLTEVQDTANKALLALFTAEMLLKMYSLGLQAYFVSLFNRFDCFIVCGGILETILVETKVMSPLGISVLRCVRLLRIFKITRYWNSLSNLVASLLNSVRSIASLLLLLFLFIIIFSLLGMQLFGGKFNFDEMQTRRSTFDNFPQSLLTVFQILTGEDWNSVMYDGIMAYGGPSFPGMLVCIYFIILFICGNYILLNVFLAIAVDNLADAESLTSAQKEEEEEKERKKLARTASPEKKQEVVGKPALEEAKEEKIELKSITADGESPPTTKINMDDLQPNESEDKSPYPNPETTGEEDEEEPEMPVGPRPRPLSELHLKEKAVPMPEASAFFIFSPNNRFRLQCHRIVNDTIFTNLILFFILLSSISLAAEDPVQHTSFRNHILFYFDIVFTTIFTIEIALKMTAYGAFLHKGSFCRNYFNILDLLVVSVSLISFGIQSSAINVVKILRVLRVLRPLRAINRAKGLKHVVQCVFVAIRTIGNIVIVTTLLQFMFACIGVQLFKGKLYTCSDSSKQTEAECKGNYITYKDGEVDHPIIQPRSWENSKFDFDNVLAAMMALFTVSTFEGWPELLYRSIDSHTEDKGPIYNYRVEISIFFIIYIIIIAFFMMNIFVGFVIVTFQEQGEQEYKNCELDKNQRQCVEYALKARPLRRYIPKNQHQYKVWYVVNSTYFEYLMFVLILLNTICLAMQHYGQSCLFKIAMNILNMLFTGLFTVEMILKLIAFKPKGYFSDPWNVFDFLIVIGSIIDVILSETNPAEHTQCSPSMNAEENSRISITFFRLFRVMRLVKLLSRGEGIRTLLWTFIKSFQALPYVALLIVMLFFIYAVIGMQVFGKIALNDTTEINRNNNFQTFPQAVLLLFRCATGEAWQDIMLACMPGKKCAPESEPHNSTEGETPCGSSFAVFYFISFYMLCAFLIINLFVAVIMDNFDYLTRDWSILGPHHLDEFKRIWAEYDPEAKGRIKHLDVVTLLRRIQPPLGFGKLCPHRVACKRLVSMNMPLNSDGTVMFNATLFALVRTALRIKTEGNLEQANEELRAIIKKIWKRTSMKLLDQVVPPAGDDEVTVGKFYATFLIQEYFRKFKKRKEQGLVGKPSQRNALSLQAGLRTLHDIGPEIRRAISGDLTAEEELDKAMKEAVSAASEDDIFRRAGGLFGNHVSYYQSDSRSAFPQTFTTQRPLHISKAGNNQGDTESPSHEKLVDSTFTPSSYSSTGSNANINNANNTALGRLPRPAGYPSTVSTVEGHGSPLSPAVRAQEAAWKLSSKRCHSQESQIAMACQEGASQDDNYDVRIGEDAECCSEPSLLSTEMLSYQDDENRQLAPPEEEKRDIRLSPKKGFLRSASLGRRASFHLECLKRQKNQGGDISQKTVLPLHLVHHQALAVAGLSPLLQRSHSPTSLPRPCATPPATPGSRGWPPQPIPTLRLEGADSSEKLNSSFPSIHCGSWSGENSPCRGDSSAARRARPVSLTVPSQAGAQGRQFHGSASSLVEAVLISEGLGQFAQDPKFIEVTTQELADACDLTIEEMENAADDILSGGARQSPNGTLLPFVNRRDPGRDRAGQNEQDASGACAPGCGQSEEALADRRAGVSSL

Sequence of Voltage-dependent L-type calcium channel subunit alpha-1D (P27732 whole entry, canonical isoform): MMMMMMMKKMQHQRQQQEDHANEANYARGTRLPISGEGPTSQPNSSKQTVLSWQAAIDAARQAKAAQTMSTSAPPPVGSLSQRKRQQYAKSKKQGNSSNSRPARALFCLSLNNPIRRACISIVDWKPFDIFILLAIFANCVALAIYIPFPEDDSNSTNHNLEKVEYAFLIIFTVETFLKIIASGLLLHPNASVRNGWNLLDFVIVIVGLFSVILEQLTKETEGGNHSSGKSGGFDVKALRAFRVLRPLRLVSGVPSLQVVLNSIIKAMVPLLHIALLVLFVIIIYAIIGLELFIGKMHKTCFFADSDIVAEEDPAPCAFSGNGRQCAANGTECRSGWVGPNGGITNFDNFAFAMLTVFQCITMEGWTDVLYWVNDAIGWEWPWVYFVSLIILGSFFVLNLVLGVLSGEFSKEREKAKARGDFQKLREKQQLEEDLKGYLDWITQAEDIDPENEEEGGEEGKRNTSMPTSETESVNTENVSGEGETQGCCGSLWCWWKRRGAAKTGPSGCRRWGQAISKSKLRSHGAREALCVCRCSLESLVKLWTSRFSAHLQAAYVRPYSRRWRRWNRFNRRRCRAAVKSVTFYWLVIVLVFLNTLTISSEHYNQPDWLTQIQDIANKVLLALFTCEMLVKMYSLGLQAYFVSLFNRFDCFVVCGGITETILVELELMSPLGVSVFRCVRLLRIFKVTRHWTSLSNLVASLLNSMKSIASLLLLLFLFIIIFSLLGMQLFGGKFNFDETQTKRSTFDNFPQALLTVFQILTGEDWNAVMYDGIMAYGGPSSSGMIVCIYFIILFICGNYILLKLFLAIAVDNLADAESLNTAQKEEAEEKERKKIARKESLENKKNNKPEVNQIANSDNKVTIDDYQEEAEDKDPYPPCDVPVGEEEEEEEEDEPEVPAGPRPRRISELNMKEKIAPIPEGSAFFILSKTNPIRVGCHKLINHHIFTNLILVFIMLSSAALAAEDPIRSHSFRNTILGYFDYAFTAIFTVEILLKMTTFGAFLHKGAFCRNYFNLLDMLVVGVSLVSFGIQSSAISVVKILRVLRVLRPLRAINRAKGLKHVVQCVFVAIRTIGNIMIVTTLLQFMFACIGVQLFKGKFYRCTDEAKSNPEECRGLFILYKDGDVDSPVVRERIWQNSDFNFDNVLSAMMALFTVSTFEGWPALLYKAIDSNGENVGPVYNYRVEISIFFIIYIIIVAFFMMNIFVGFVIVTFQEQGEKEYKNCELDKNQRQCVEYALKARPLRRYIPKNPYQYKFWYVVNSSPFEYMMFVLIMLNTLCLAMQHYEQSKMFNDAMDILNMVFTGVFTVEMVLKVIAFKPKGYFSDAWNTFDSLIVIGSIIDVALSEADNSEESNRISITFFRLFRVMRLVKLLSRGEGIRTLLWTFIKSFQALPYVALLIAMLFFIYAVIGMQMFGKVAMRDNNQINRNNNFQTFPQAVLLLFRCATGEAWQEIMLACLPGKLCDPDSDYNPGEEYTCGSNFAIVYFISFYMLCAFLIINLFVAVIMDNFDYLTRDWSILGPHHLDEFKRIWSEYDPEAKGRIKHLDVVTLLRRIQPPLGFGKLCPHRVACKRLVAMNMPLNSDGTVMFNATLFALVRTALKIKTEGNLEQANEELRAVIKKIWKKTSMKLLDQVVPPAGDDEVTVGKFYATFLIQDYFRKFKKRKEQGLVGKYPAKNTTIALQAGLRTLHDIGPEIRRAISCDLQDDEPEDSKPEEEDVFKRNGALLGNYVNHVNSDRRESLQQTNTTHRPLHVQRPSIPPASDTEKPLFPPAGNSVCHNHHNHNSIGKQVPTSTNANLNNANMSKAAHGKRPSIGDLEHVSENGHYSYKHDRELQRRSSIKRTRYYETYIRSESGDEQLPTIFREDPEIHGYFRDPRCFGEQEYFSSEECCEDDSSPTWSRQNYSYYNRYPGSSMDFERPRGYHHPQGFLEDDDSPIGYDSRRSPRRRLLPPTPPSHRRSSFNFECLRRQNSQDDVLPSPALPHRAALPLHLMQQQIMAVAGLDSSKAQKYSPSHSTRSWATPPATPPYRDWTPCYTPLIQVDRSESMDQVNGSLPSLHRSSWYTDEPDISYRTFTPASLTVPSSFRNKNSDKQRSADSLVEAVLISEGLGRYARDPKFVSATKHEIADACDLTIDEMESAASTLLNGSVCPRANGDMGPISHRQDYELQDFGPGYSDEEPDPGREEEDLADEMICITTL

SMILES	Ratio IC50 [1]	IC50 [2] [µM]	IC50 [3] [µM]
COC(=O)C1=C(C)NC(C)=C(C(=O)OC(C)C)C1c1cccc2nonc12 (stereo not drawn)	< 2	–	–
CC1(C)CCC[C@@H]1N1C(=O)CC(=O)N(CCc2ccc(Cl)cc2)C1=O	–	1.7	2.3
C[C@H]1CCC[C@H]1N1C(=O)CC(=O)N(CCc2ccc(Cl)cc2)C1=O	–	2.8	10
O=C1CC(=O)N(C2CCCC2)C(=O)N1CCc1cc(Cl)cc(Cl)c1	–	1.4	3.3
CC(CN1C(=O)CC(=O)N(C2CCCC2)C1=O)c1cccc(Cl)c1 (stereo not drawn)	–	4.2	20.7
CC(C)c1ccc(CCN2C(=O)CC(=O)N(C3CCCC3)C2=O)cc1	–	39	57.6
C[C@@H]1CCC[C@@H]1N1C(=O)CC(=O)N(CCc2ccc(Cl)cc2)C1=O	–	3.1	5.1
O=C1CC(=O)N(C2CCCC2)C(=O)N1CCC(c1ccccc1)c1ccccc1	–	4.1	4.7
CC1(C)CCC[C@H]1N1C(=O)CC(=O)N(CCc2cccc(C(F)(F)F)c2)C1=O	–	2.7	3.1
O=C1CC(=O)N(C[C@H]2CCCO2)C(=O)N1CCc1ccc(Cl)cc1	–	> 100	> 100
O=C1CC(=O)N(C2CCCC2)C(=O)N1CC1(c2ccc(Cl)cc2)CC1	–	7.3	> 100
O=C1CC(=O)N([C@H]2CCNC2)C(=O)N1CCc1cccc(Cl)c1	–	> 100	> 100
O=C1CC(=O)N([C@H]2C[C@H]3CC[C@@H]2C3)C(=O)N1CCc1cccc(C(F)(F)F)c1	–	3	> 100
C[C@@H]1[C@@H](N2C(=O)CC(=O)N(CCc3ccc(Cl)cc3)C2=O)C[C@H]2C[C@@H]1C2(C)C	–	22	28
CC1(C)[C@@H]2CC[C@@]1(C)[C@@H](N1C(=O)CC(=O)N(CCc3cccc(Cl)c3)C1=O)C2	–	> 100	> 100
C[C@H]1[C@H](N2C(=O)CC(=O)N(CCc3ccc(Cl)cc3)C2=O)C[C@@H]2C[C@H]1C2(C)C	–	18	> 100
COC(=O)[C@H](Cc1ccccc1)N1C(=O)CC(=O)N(C2CCCC2)C1=O	–	> 100	> 100
O=C1CC(=O)N(C2CCCC2)C(=O)N1c1cccc(C(F)(F)F)c1	–	> 100	> 100
C[C@@H]1[C@@H](N2C(=O)CC(=O)N(CCc3cccc(Cl)c3)C2=O)C[C@H]2C[C@@H]1C2(C)C	–	> 100	> 100
CC(Cc1ccc(Cl)cc1)N1C(=O)CC(=O)N(C2CC3CCC2C3)C1=O (racemic)	–	3.6	4.1
O=C1CC(=O)N([C@H]2CCC[C@@H]2O)C(=O)N1CCc1cccc(Cl)c1	–	> 100	> 100
COC(=O)C1=C(C)NC(=S)N(C(=O)OC(C)C)C1c1cccc([N+](=O)[O-])c1 (stereo not drawn)	< 2	–	–
O=C1CC(=O)N(C2CCCC2)C(=O)N1CCc1ccc(-c2ccccc2)cc1	–	4.4	5.4
O=C1CC(=O)N([C@@H]2C[C@@H]3CC[C@H]2C3)C(=O)N1CCc1cccc(C(F)(F)F)c1	–	2.1	76.6
O=C1CC(=O)N(C2Cc3ccccc3C2)C(=O)N1C1CCCC1	–	14.4	16.4

SMILES	Ratio IC50 [1]	IC50 [2] [µM]	IC50 [3] [µM]
CCC1CCC(N2C(=O)CC(=O)N(CCc3cccc(Cl)c3)C2=O)C1 (stereo not drawn)	–	7.3	15
C[C@H](C1CCCCC1)N1C(=O)CC(=O)N(CCc2cccc(Cl)c2)C1=O	–	9.7	> 100
O=C1CC(=O)N(C2CCc3ccccc32)C(=O)N1C1CCCC1 (stereo not drawn)	–	19.9	24.8
C[C@H](c1cccc2ccccc12)N1C(=O)CC(=O)N(C2CCCC2)C1=O	–	4.6	6.15
CC1(C)CCC(N2C(=O)CC(=O)N(CCc3cccc(Cl)c3)C2=O)C1 (stereo not drawn)	–	5.6	43
CC(C)C(=O)OCC1(N2C(=O)CC(=O)N(CCc3cccc(Cl)c3)C2=O)CCCC1	–	11.9	10.6
COC(=O)C(Cc1ccc(Cl)cc1)N1C(=O)CC(=O)N(C2CCCC2)C1=O (stereo not drawn)	–	7.5	13.4
O=C1CC(=O)N(C2CCCC2)C(=O)N1Cc1ccc(Cl)cc1	–	17.9	51.7
O=C1CC(=O)N(C2CC3CCC2C3)C(=O)N1CCc1cccc(C(F)(F)F)c1 (racemic)	–	2.4	100
C[C@H]1[C@H](N2C(=O)CC(=O)N(CCc3cccc(Cl)c3)C2=O)C[C@@H]2C[C@H]1C2(C)C	–	> 100	> 100
O=C1CC(=O)N([C@H]2C[C@H]3CC[C@@H]2C3)C(=O)N1CCc1ccc(Cl)cc1	–	2.1	100
CCOC(=O)[C@@H]1CCC[C@@H]1N1C(=O)CC(=O)N(CCc2cccc(Cl)c2)C1=O	–	12	12.6
CC1CCC(N2C(=O)CC(=O)N(CCc3cccc(Cl)c3)C2=O)C1 (stereo not drawn)	–	3.7	38
COc1ccc([C@@H]2Sc3ccccc3N(CCN(C)C)C(=O)[C@@H]2OC(C)=O)cc1	< 2	–	–
CC(=O)OCC1(N2C(=O)CC(=O)N(CCc3cccc(Cl)c3)C2=O)CCCC1	–	39.3	29.1
O=C(OCc1ccccc1)N1CC[C@H](N2C(=O)CC(=O)N(CCc3cccc(Cl)c3)C2=O)C1	–	50.3	33.9
O=C1CC(=O)N(C2CCCc3ccccc32)C(=O)N1C1CCCC1 (stereo not drawn)	–	19.7	20
COC(=O)[C@@H](Cc1ccccc1)N1C(=O)CC(=O)N(C2CCCC2)C1=O	–	55	44.3
COC(=O)C1(N2C(=O)CC(=O)N(CCc3cccc(Cl)c3)C2=O)CCCC1	–	32.7	33.4
C[C@H](c1cccc2ccccc12)N1C(=O)CC(=O)N(CCc2cccc(Cl)c2)C1=O	–	10.8	10
O=C1CC(=O)N(C2CC3CCC2C3)C(=O)N1CCc1cc(Cl)cc(Cl)c1 (racemic)	–	2.7	4.6
CC(C)(CN1C(=O)CC(=O)N(C2CC3CCC2C3)C1=O)c1cccc(Cl)c1 (mixture of isomers)	–	2.3	2.8
C[C@H]1CCCC[C@H]1N1C(=O)CC(=O)N(CCc2cccc(Cl)c2)C1=O	–	3.7	3.7
CC1CCC(N2C(=O)CC(=O)N(CCc3ccc(Cl)cc3)C2=O)C1 (stereo not drawn)	–	9.8	20.4
CC1CCC(N2C(=O)CC(=O)N(CCc3cccc(Cl)c3)C2=O)CC1 (stereo not drawn)	–	35	46

SMILES	Ratio IC50 [1]	IC50 [2] [µM]	IC50 [3] [µM]
CO[C@H]1CCC[C@@H]1N1C(=O)CC(=O)N(CCc2cccc(Cl)c2)C1=O	–	30.3	34.6
CC1(C)[C@@H]2CC[C@@]1(C)[C@@H](N1C(=O)CC(=O)N(CCc3ccc(Cl)cc3)C1=O)C2	–	> 100	> 100
CC(C)(CN1C(=O)CC(=O)N(C2CCCC2)C1=O)c1cccc(C(F)(F)F)c1	–	2.2	4.2
O=C1CC(=O)N(C2CC3CCC2C3)C(=O)N1CCc1cc(C(F)(F)F)cc(C(F)(F)F)c1 (mixture of isomers)	–	1.8	3.8
O=C1CC(=O)N(C[C@H]2CCCO2)C(=O)N1CCc1cccc(Cl)c1	–	> 100	41
O=C1CC(=O)N(C2CCCC2)C(=O)N1Cc1cccc(Cl)c1	–	43	46.7
CC(=O)O[C@H]1CCC[C@@H]1N1C(=O)CC(=O)N(CCc2cccc(Cl)c2)C1=O	–	> 100	48.1
C[C@H]1CCC[C@@H]1N1C(=O)CC(=O)N(CCc2ccc(Cl)cc2)C1=O (racemic)	–	7	23
O=C1CC(=O)N(C2CCCC2)C(=O)N1CCc1cccc(Cl)c1	–	6.3	> 100
CC1(C)CCC[C@H]1N1C(=O)CC(=O)N(CCc2ccc(Cl)cc2)C1=O	–	4.7	4.8
CC1(C)[C@@H]2CC[C@H](CN3C(=O)CC(=O)N(CCc4cccc(Cl)c4)C3=O)[C@H]1C2	–	40	47
CC(C)C(=O)O[C@H]1CCC[C@@H]1N1C(=O)CC(=O)N(CCc2cccc(Cl)c2)C1=O	–	13.7	12.9
CC1(C)[C@@H]2CC[C@H](CN3C(=O)CC(=O)N(CCc4ccc(Cl)cc4)C3=O)[C@H]1C2	–	> 100	> 100
O=C(O)[C@H]1CC[C@@H](N2C(=O)CC(=O)N(CCc3cccc(Cl)c3)C2=O)C1	–	> 100	> 100
CC1CCC(N2C(=O)CC(=O)N(CCc3ccc(Cl)cc3)C2=O)CC1 (stereo not drawn)	–	11	30
C[C@@H](C1CCCCC1)N1C(=O)CC(=O)N(CCc2cccc(Cl)c2)C1=O	–	4.3	> 100
CC1(C)CCC(N2C(=O)CC(=O)N(CCc3ccc(Cl)cc3)C2=O)C1 (stereo not drawn)	–	3.7	26
CCC(CC)N1C(=O)CC(=O)N(CCc2cccc(Cl)c2)C1=O	–	11.7	25.5
C[C@H]1CCCC[C@H]1N1C(=O)CC(=O)N(CCc2ccc(Cl)cc2)C1=O	–	6.1	8.3
CCC1CCC(N2C(=O)CC(=O)N(CCc3ccc(Cl)cc3)C2=O)C1 (racemic)	–	6.7	29
CC(C)OC(=O)[C@H]1CC[C@@H](N2C(=O)CC(=O)N(CCc3cccc(Cl)c3)C2=O)C1	–	10.4	8.5
CC(CN1C(=O)CC(=O)N(C2CC3CCC2C3)C1=O)c1ccc(Cl)cc1 (racemic)	–	3.4	8
C[C@@H]1[C@@H](C)CC[C@@H]1N1C(=O)CC(=O)N(CCc2cccc(Cl)c2)C1=O	–	3.09	13.2
